TAAR1 antag = human TAAR1 antagonism; inhibition, % at 3 µM; CHO RD-HGA16 TAAR1, Fluo-8 calcium fluorescence, antagonist; 360,000 compounds, 1.5% hits; Q96RJ0;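 active = inhibition above a per-plate cutoff, the mean inhibition of test compounds on that plate plus 3 SD, cut at about 49% in these data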;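 also: 0% = DMSO plus EC80 beta-PEA response and 100% = DMSO alone without agonist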
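Test system – hTAAR1-expressing CHO RD-HGA16 cells, Gα16-coupled · Also added – β-PEA at EC80 concentration, post-compound challenge · Compound – 3 µM, single point · Incubation – dye loading 75 min at 37 °C, then 30 min room temperature · Measured by – Fluo-8 intracellular calcium dye fluorescence, real-time kinetic reads · Benchmarks – vehicle and agonist controls · Replicates – singlicate, one well per test compound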
GPR7 antagonist = human neuropeptides B/W receptor 1 antagonism; AID 1861; GPR7-expressing cells, fluorescence antagonist assay; P48145; inhibition, % at 4.4 µM; 290,000 compounds, 1.1% hits; in the data active = inhibition above about 16%, passing the limit was not always enough;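 also: cells stimulated with the agonist NPW; 0% = agonist with vehicle and 100% = vehicle without agonist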
OX1R antag-1 = antagonists of human orexin 1 receptor (OX1R); O43613; OX1R-expressing cells, FRET antagonist read-out; inhibition, % at 6.6 µM; 330,000 compounds, 1.8% hits; AID 485270; in the data active = inhibition mostly above about 38%, no sharp cut-off; inactive = mostly below about 40%;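 also: 0% = agonist challenge alone and 100% = reference antagonist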
Target sequence (O43613 whole entry, looked up): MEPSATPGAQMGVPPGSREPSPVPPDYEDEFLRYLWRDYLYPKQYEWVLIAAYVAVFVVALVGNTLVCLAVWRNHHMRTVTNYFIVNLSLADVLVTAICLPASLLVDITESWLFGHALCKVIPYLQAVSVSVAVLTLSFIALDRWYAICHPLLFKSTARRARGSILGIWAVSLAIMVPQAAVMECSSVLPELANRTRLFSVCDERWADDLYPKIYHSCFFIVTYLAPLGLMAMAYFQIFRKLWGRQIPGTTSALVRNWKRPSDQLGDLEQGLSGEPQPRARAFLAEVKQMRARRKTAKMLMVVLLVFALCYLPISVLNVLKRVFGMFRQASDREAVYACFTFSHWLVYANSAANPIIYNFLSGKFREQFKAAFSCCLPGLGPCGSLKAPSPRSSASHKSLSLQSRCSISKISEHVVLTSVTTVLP
OX1R antag-2 = antagonists of human orexin 1 receptor. O43613. CHO/OX1R cells, Fluo-8 calcium fluorescence, orexin A. inhibition, % at 5 µM. 330,000 compounds, 0.43% hits. AID 434989;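 active = inhibition above its plate's threshold, mean inhibition of all tested compounds on the plate plus 3 SD, cut at about 37% in these data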;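 also: 0% = orexin A challenge wells and 100% = SB-334867-A antagonist wells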
CHO parental Ca = signal in parental CHO cells, OX1R antagonist counter-screen; parental CHO-K1, ATP-induced calcium, Fluo-8 fluorescence; inhibition, % at 5.6 µM; 330,000 compounds, 0.63% hits; AID 463079;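 active = inhibition above that plate's mean sample inhibition plus 3 SD, cut at about 26% in these data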;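 also: 0% = ATP-challenged DMSO wells and 100% = DMSO wells without ATP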
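Test system: parental CHO cells; detection: calcium-sensitive Fluo-8 fluorescence; evaluation: percent inhibition of calcium signal; also added: ATP as calcium-mobilizing challenge; repeats: one well per compound; control set: ATP-challenged DMSO wells low, unchallenged DMSO wells high; compound: single nominal dose of 5.6 µM per compound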
TAAR1 ag = human TAAR1 agonism. CHO RD-HGA16 TAAR1, Fluo-8 calcium fluorescence; vehicle wells 0%, saturating PEA agonist 100%. activation, % at 3 µM. 360,000 compounds, 0.99% hits. AID 624467;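 active = activation above the mean activation of all test compounds in the run plus 3 SD, cut at about 38% in these data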
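test system = CHO RD-HGA16 cells carrying human TAAR1 plus Gα16 | schedule = 17-24 h seeding, 75 min 37 °C dye, 30 min RT | compound dosing = 3 µM single concentration | control set = DMSO and PEA EC100 | replicates = n 1 | signal = Fluo-8 fluorescence, 5 s baseline then 140 s kinetic read | measure = percent activation vs PEA EC100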
OX1R HTRF confirm = OX1R (human) antagonism, HTRF confirmed; shares compounds with OX1R antag-1; OX1R-expressing cells, HTRF antagonist assay; inhibition, % at 6.6 µM; 1,800 compounds, 49% hits; AID 492964; in the data active = inhibition above about 55%;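 also: CHO cells expressing OX1R stimulated with orexin A at about EC80; 0% = agonist challenge alone and 100% = reference antagonist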
CHO-K1 HTRF cnt = signal in parental CHO-K1 cells, OX1R antagonist counter-screen | shares compounds with OX1R antag-1 | AID 493232 | 1,800 compounds, 48% hits | inhibition, % at 6.6 µM | HTRF counterscreen; in the data active = inhibition above about 17%;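 also: 0% = agonist challenge with vehicle and 100% = vehicle alone without agonist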
* = called active by the depositor. Shown are actives, neighbours in structure and some others; about 4.6% of the full set was active somewhere.

What do the screens show for `COc1cc(/C=C2\OC(=O)c3c(OC)cccc32)ccc1O`?
TAAR1 antag: 9.6; GPR7 antagonist: -2.0; OX1R antag-1: 79.5*; OX1R antag-2: -14.3; CHO parental Ca: 0.2; TAAR1 ag: 11.7; OX1R HTRF confirm: 57.6*; CHO-K1 HTRF cnt: 12.9

How did O=C(NNc1c2ccccc2nc2ccccc12)c1ccc(O)cc1O do in these assays?
TAAR1 antag: 60.7*; GPR7 antagonist: -1.2; OX1R antag-1: 102.5*; OX1R antag-2: 0.3; CHO parental Ca: -10.5; TAAR1 ag: 14.7; OX1R HTRF confirm: 84.3*; CHO-K1 HTRF cnt: 19.6*

Results for COc1ccccc1C(=O)N1CCN(C(=O)[C@H]2O[C@@H](n3ccc(=O)[nH]c3=O)[C@H](O)[C@@H]2O)CC1 ?
TAAR1 antag: -23.6; TAAR1 ag: 2.5

How did Cc1cc(=O)[nH]c(N/N=C/c2c(C)oc3ccccc23)n1 do in these assays?
TAAR1 antag: -16.8; GPR7 antagonist: 1.2; OX1R antag-1: 76.9*; OX1R antag-2: -9.0; CHO parental Ca: -12.8; TAAR1 ag: 1.7; OX1R HTRF confirm: 84.9*; CHO-K1 HTRF cnt: 5.5

How did CCN(C(=O)COC(=O)c1cc(S(=O)(=O)Nc2c(C)n(C)n(-c3ccccc3)c2=O)ccc1Cl)C1CCCCC1 do in these assays?
TAAR1 antag: -8.0; GPR7 antagonist: 2.7; OX1R antag-1: 80.4*; OX1R antag-2: -12.6; CHO parental Ca: -22.5; TAAR1 ag: -2.8; OX1R HTRF confirm: 85.6*; CHO-K1 HTRF cnt: 0.7

What do the screens show for `C[C@H](O)[C@@H]1CN2CCc3c([nH]c4c(-c5ccccc5)cccc34)[C@@H]2C[C@@H]1N(C)C(=O)NC1CCCCC1`?
TAAR1 antag: -8.3; TAAR1 ag: -1.4

Results for O=C(CNC(=O)c1ccccc1Br)N/N=C/c1cc(Br)ccc1O ?
TAAR1 antag: 5.7; GPR7 antagonist: -2.9; OX1R antag-1: 14.4; OX1R antag-2: -32.9; CHO parental Ca: -15.2; TAAR1 ag: 22.7

Results for Cc1cc(F)ccc1S(=O)(=O)N1CCCOC1CNC(=O)C(=O)NCCc1ccco1 (configuration not stated) ?
TAAR1 antag: -13.3; TAAR1 ag: 2.1

How did O=C1C(Cl)=C(N2CCC(C(=O)O)CC2)C(=O)c2ccccc21 do in these assays?
GPR7 antagonist: -14.7; OX1R antag-1: 100.9*; OX1R antag-2: -6.7; CHO parental Ca: -14.7; OX1R HTRF confirm: 52.4; CHO-K1 HTRF cnt: 64.0*

How did CCOc1cc(/C=C2\CN(C)C/C(=C\c3ccc(O)c(OCC)c3)C2=O)ccc1O do in these assays?
TAAR1 antag: 17.3; GPR7 antagonist: -1.8; OX1R antag-1: -8.9; OX1R antag-2: -30.5; CHO parental Ca: -28.1; TAAR1 ag: 15.4

What do the screens show for `CSc1ccc(/C=C(\C#N)C(=O)NC2CCCCC2C)cc1` (configuration not stated)?
TAAR1 antag: -20.5; GPR7 antagonist: 0.6; OX1R antag-1: 25.0; OX1R antag-2: -30.5; CHO parental Ca: -28.7; TAAR1 ag: 5.7

How did COc1ccc(C(C(=O)NC2CCCC2)N(CCCO)C(=O)c2snc(C(N)=O)c2N)cc1 (configuration not stated) do in these assays?
TAAR1 antag: 9.5; GPR7 antagonist: -5.7; OX1R antag-1: 121.0*; OX1R antag-2: -20.8; CHO parental Ca: -17.6; TAAR1 ag: 2.6; OX1R HTRF confirm: 20.3; CHO-K1 HTRF cnt: -2.9

How did O=C(N/N=C/c1ccc2cccc(OCc3ccccc3)c2n1)c1ccc(Cl)cc1 do in these assays?
TAAR1 antag: 18.7; GPR7 antagonist: -10.9; OX1R antag-1: 79.2*; OX1R antag-2: -2.0; CHO parental Ca: -15.1; TAAR1 ag: 10.5; OX1R HTRF confirm: 37.0; CHO-K1 HTRF cnt: -2.0

Results for O=C1SCCC1NS(=O)(=O)c1ccc([N+](=O)[O-])cc1 (configuration not stated) ?
TAAR1 antag: -18.7; GPR7 antagonist: -2.4; OX1R antag-1: 95.8*; OX1R antag-2: -6.8; CHO parental Ca: -11.0; TAAR1 ag: 0.7; OX1R HTRF confirm: 27.6; CHO-K1 HTRF cnt: 24.4*

Source: PubChem (The Scripps Research Institute Molecular Screening Center)
